The nature of data set [1]: Drug metabolism in rat liver microsomes assessed as CYP450-mediated metabolism by measuring parent compound remaining at 5 uM incubated for 15 mins in presence of NADPH by UPLC-MS analysis. The format is ADME. The following applies: read-out: Stability. The essentials: (§1)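 Compound incubated with male mouse, rat, dog or pooled human S9 fractions, with NADPH (phase I) or […], sampled at 0, 15, 30 and 60 min. Read-out is percent parent remaining. Two independent experiments of two biological replicates; diclofenac and fluconazole used as assay controls.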
On the technique in general: Liver microsomes are a subcellular fraction often used to study metabolism.

A short description of data set [2]: Drug metabolism in mouse liver microsomes assessed as CYP450-mediated metabolism by measuring parent compound remaining at 5 uM incubated for 15 mins in presence of NADPH by UPLC-MS analysis. The format is ADME. The settings on record: read-out: Stability. In short, it runs like this:
as §1

Data set [3] in a line: Drug metabolism in dog liver microsomes assessed as UGT-mediated metabolism by measuring compound remaining at 5 uM measured immediately in presence of UDPGA by UPLC-MS analysis. Type of data set: ADME, Canis lupus familiaris. The settings on record: read-out: Stability. In short, it runs like this:
as §1

Data set [4] relates to Trypanosoma cruzi. In words: In vivo antitrypanosomal activity against Trypanosoma cruzi Y trypomastigotes infected in Swiss mouse assessed as reduction in parasitemia at 25 mg/kg, po administered twice daily for 5 days with 2 days interval for 3 cycles and measured 9 days post-infection by light microscopy relative to control. The format is functional. More on the design: scale not given: the % may be the effect or the level left. In short, it runs like this: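 Male Swiss Webster mice infected i.p. with 10⁴ Y-strain bloodstream trypomastigotes; six per group. Oral gavage from 5 dpi for 15 days (three 5-day rounds, 2 days off): test compound 25 mg/kg b.i.d., benznidazole 100 mg/kg s.i.d. Parasites counted in 5 μL tail blood to 30 dpi; mortality followed to 53 dpi.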

A short description of data set [5]: Drug metabolism in rat liver microsomes assessed as CYP450-mediated metabolism by measuring parent compound remaining at 5 uM incubated for 30 mins in presence of NADPH by UPLC-MS analysis. The format is ADME. The settings on record: read-out: Stability. The essentials: as §1
Data set [6] has as its system Trypanosoma cruzi. The experiment in a line: In vivo antitrypanosomal activity against Trypanosoma cruzi Y trypomastigotes infected in Swiss mouse assessed as reduction in parasitemia at 25 mg/kg, po administered twice daily via gavage for 5 days starting from 5 days post-infection and measured up to 30 days post-infection by light microscopic method relative to control. More on the design: scale not given: the % may be the effect or the level left. Type of data set: functional. The essentials:
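Male Swiss Webster mice (18-20 g, six per group) were infected i.p. with 10⁴ Y-strain bloodstream trypomastigotes. Treatment began at 5 dpi, only in mice with detectable parasitemia. Dosing was 25 mg/kg b.i.d. by oral gavage for 5 days, using a 2.0 mg/mL formulation in 10% EtOH, 0.1 M citrate pH 3.02. Parasites in 5 μL tail-vein blood were counted microscopically up to 30 dpi, against vehicle-treated infected mice.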

Data set [7] relates to Trypanosoma cruzi. The experiment in a line: Antitrypanosomal activity against bloodstream form of Trypanosoma cruzi Y trypomastigotes measured after 24 hrs by Neubauer chamber-based light microscopic analysis. Type of data set: functional, organism-based.
In data set [8] the target is UDP-glucuronosyltransferases (UGTs) (Homo sapiens, UniProt O60656+O75310+O75795+P06133+P0DTE4+P0DTE5+P16662+P19224+P22309+P22310+P35503+P35504+P36537+P54855+Q6UWM9+Q9BY64+Q9HAW7+Q9HAW8+Q9HAW9). In words: Drug metabolism in human liver S9 fraction assessed as UGT-mediated metabolism by measuring compound remaining at 5 uM measured immediately in presence of UDPGA by UPLC-MS analysis. Type of data set: ADME, subcellular. The following applies: read-out: Stability. In short, it runs like this: as §1

A short description of data set [9]: Toxicity in Swiss Webster mouse infected with Trypanosoma cruzi Y trypomastigotes assessed as appearance of clinical symptoms at 25 mg/kg, po administered twice daily via gavage for 5 days starting from 5 days post-infection and measured daily up to 40 days post-infection. Type of data set: organism-based. The settings on record: in vivo. The essentials:
(§2)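 Male Swiss Webster mice were infected i.p. with 10⁴ Y-strain trypomastigotes and treated by oral gavage for 5 days from 5 dpi. Regimens were 25 mg/kg b.i.d. (10% EtOH/citrate vehicle) or benznidazole 100 mg/kg s.i.d. Body weight and visual clinical signs were monitored, with daily mortality checks up to 40 dpi. There were six mice per group.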

Data set [10] is described as follows: Drug metabolism in rat liver microsomes assessed as UGT-mediated metabolism by measuring compound remaining at 5 uM measured immediately in presence of UDPGA by UPLC-MS analysis. The format is ADME. The settings on record: read-out: Stability. In short, it runs like this:
as §1

Data set [11] in a line: Drug metabolism in dog liver microsomes assessed as UGT-mediated metabolism by measuring compound remaining at 5 uM incubated for 15 mins in presence of UDPGA by UPLC-MS analysis. The settings on record: read-out: Stability. The format is ADME, Canis lupus familiaris. In short, it runs like this:
as §1

In another data set the target is Cytochrome P450 (Homo sapiens, UniProt P04798+P05177+P05181+P08684+P10632+P10635+P11509+P11712+P13584+P20813+P20815+P20853+P24462+P24903+P33260+P33261+P51589+P78329+P98187+Q02928+Q08477+Q16678+Q16696+Q5TCH4+Q6VVX0+Q7Z449+Q8TAV3+Q96SQ9+Q9HB55). In words: Drug metabolism in human liver S9 fraction assessed as CYP450-mediated metabolism by measuring parent compound remaining at 5 uM incubated for 60 mins in presence of NADPH by UPLC-MS analysis. The following applies: read-out: Stability. The format is ADME, subcellular. The essentials:
as §1

Data set [12] in a line: Drug metabolism in dog liver microsomes assessed as CYP450-mediated metabolism by measuring parent compound remaining at 5 uM incubated for 60 mins in presence of NADPH by UPLC-MS analysis. The following applies: read-out: Stability. The format is ADME, Canis lupus familiaris. The essentials:
as §1

A short description of data set [13]: Toxicity in Swiss Webster mouse infected with Trypanosoma cruzi Y trypomastigotes assessed as body weight loss at 25 mg/kg, po administered twice daily via gavage for 5 days starting from 5 days post-infection and measured daily up to 40 days post-infection. The format is organism-based. The following applies: in vivo. The essentials:
as §2

In general, EC50 refers to the concentration that produces a half-maximal response. For the compound `Nc1ccnc2c1c(I)cn2[C@@H]1O[C@H](CO)[C@@H](O)[C@H]1O`, the remaining at 0.25 h, 5 µM in data set [1] was 88%; in data set [2], 96%; in data set [11], 94%. In addition, the remaining at 0 min, 5 µM in data set [3], in [8] and in data set [10] was 100% each time. The Activity in the data set with Trypanosoma cruzi [4] was 100%; with Trypanosoma cruzi [6], 100%; in data set [9], “Non-Toxic”; in data set [13], “Non-Toxic”. Besides, the remaining at 0.5 h, 5 µM in data set [5] is 87%. In the data set on Trypanosoma cruzi [7], this compound registered an EC50 above 70 µM. For the same compound, the remaining at 1 h, 5 µM (on Cytochrome P450; in [12]) was 92% throughout.

The values above are taken from ChEMBL document CHEMBL4414577, “Discovery of Pyrrolo[2,3-b]pyridine (1,7-Dideazapurine) Nucleoside Analogues as Anti-Trypanosoma cruzi Agents” (J Med Chem, 2019).
